Results reported in ChEMBL document CHEMBL4513216, “Probing the Open Global Health Chemical Diversity Library for Multistage-Active Starting Points for Next-Generation Antimalarials” (ACS Infect Dis, 2020).

Assay: Toxicity liver stage against HepG2, at 10uM
Type: cell-based
Parameters: test concentration 10 uM, cell line HepG2-A16-CD81EGFP
Conditions: human, HepG2-A16-CD81EGFP cells; read-out: INHIBITION
How it was run: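 Uninfected HepG2-A16-CD81EGFP cells, 3 × 10^3 per well, 1536-well, plated on prespotted compound at 10 μM final, parasite-free screening media added to match infected plates; puromycin 10 μM positive, DMSO 0.5% negative; run in parallel with 48 h PbLuc assay at 37 °C, 5% CO2; viability by CellTiter-Glo luminescence, normalized to controls.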

SMILES	cytotoxicity at 10 µM [%]
CCNC(=O)N1C[C@@H]2OCC(=O)N(CC3CCCCC3)[C@@H]2C1	-4.04
Cc1cccc(CN2C[C@@H](F)[C@@H](OCc3nc4ccccc4[nH]3)C2)n1	8.01
CCn1nccc1C(=O)Nc1nc(C)c(C(C)=O)s1	1.28
O=C(Cc1cccs1)N1CC(c2nc(-c3cnccn3)no2)C1	-0.921
O=C(Cc1ccccc1Cl)Nc1cc(N2CCCC2)ncn1	-2.46
CC(=O)N1CCN(c2cc(-n3cccc3)ncn2)CC1	-2
O=C1CCC2(CCCN(C(=O)c3cccs3)C2)N1 (stereo not drawn)	6.88
CN(C)CCN1C(=O)CCC12CCN(C(=O)CC1CC1)CC2	3.35
CC(C)NC(=O)N1CCCn2cnc(CN3CCCC3=O)c2C1	17.4
O=C(CCc1ccccc1)NCC1CCN(Cc2ccsc2)CC1	5.27
COc1ccc(F)cc1S(=O)(=O)NCC(c1cccn1C)N(C)C (stereo not drawn)	-20.7
O=S(=O)(Nc1cnn(C2CCOCC2)c1)c1ccc2c(c1)CCO2	5.42
CN1C(=O)C[C@@H]2[C@@H]1CCN2C(=O)c1ccc[nH]1	-14.8
CCn1nnc(NCc2cc(Cl)cc(Cl)c2OC)n1	13.6
CCCc1noc(C2CCCCN2C(=O)C2CCCC2)n1 (stereo not drawn)	-35.8
O=C(c1cc(-c2ccco2)cs1)N1CCCC1	11
CN1CCC(CCc2ccnc(Nc3cnccn3)c2)CC1	-12.6
Cc1ncc(CN2CCc3nc4cc(C(C)(C)C)nn4c(O)c3C2)n1C	8.62
Cn1cccc1C(=O)N1CCCCC1c1ccn2ccnc2n1 (stereo not drawn)	-28.2
COCc1nc(C2CCN(Cc3nccn3C)CC2)no1	-14.2
CCn1cc(CN2C[C@@H]3CCCN3C[C@H]2CCSC)c(C)n1	-15.3
COc1ccc(CN2CCc3c(nc(-c4ccccn4)[nH]c3=O)C2)cc1	-15.9
COc1ccccc1CC(=O)N1CC[C@H](O)[C@]2(CCCO2)C1	-6.75

SMILES	cytotoxicity at 10 µM [%]
COc1ccc(SC(C)C(=O)N2CCC(C(=O)N3CCCC3)CC2)cc1 (stereo not drawn)	1.03
CCc1ccccc1CNC(=O)CNC(=O)C(C)(C)C	2.29
Cc1cnn(CCNCc2nccn2Cc2ccccc2)c1	5.91
CN(C(=O)OC(C)(C)C)C1CCN(C(=O)c2ccc(Cl)o2)C1 (stereo not drawn)	-42.5
Cc1cc(C)nc(NC2CCc3nc(C)nn3C2)n1 (stereo not drawn)	14.3
CN(C)C(=O)CCNC(=O)Nc1sc2ccccc2c1Cl	6.14
O=C(c1cc(C2CCCC2)no1)N1CC(O)C1	-1.57
Cc1nc(CNCc2ccc(N3CCC(CO)CC3)nc2)cs1	1.58
Cc1nn(C)c(C)c1C1CCCN1c1ncnc2c1CCC2 (stereo not drawn)	13.1
O=C1CCN(C(=O)NCCCc2ccc(Cl)cc2Cl)CCN1	-2.37
CCCc1nc(C)c(C(=O)NCc2ccc(C)n2C)s1	16.5
Cc1ccoc1C(=O)NC(CC(C)C)C(=O)N1CCC(CO)CC1 (stereo not drawn)	0.794
CC(C)C(C(=O)NC1CCOCC1)n1cnc2cc(F)c(F)cc21 (stereo not drawn)	-2.75
COCCn1cc(C(=O)N2CCCC2c2ccncc2)c2ccccc21 (stereo not drawn)	10.7
CC(C)(CNC(=O)Nc1nccs1)N1CCOCC1	-9.47
CS(=O)(=O)NC1CCN(c2cccc(F)c2C#N)CC1	-3.6
OCC(O)CSCc1nnc(-c2cccc(F)c2)o1 (stereo not drawn)	15.4
COc1cccc(CNc2nc(C)cc(C)n2)c1OC	-6.44
Cc1cccc(COc2ccccc2C(=O)N2CCC(C(N)=O)CC2)c1	-7.08
N#CC(NC(=O)CS(=O)(=O)C1CCCC1)c1ccc(F)cc1F (stereo not drawn)	3.56
O=C(Cn1cc(C2CC2)nn1)NC(c1cc(F)ccc1F)C1CC1 (stereo not drawn)	-12.6
CC(CC#N)N(C)Cc1ccc(F)cc1F (stereo not drawn)	6.03
COCCN(Cc1ccccc1)Cc1csc(-c2ncccn2)n1	3.78

SMILES	cytotoxicity at 10 µM [%]
Cc1c(C(=O)N2CCC(C(O)c3ccc(Cl)cc3)CC2)cnn1C (stereo not drawn)	-0.916
Cn1nccc1CNC(=O)NC1CCN(c2ncccc2Cl)C1 (stereo not drawn)	4.37
Cc1nc2n(n1)CCN(S(=O)(=O)c1ccc(OC(F)(F)F)cc1)C2	-5.86
Cc1c(F)cccc1S(=O)(=O)NCC(C)(C)CC(C)O (stereo not drawn)	-8.29
Cc1cc(C(C)NC(=O)c2cnc3onc(C)c3c2)c(C)o1 (stereo not drawn)	6.15
Cc1cc(C(C)(O)CNC(=O)C2(C)CCCC2)c(C)o1 (stereo not drawn)	-4.88
CCNC(=O)NC(=O)CN1CCOC(c2ccc(Br)cc2)C1 (stereo not drawn)	2.08
CCn1c(C2CCCN2Cc2noc(C(C)(C)C)n2)nc2ccccc21 (stereo not drawn)	3.18
Cc1nnc(-c2cccc(C#N)c2)n1C1CCN(C(C)C)C1=O (stereo not drawn)	-2.4
COCCCNC(=O)CN(C)C(=O)CN(C)c1ccc(C#N)cn1	-6.08
O=C(CCNS(=O)(=O)c1ccc2c(c1)CCCC2)NCc1ccoc1	5.86
CCc1ccccc1C(=O)N1CCN(S(C)(=O)=O)[C@@H](C)C1	-8.72
Cc1n[nH]c(C2CN(C(=O)c3ccco3)CCO2)n1 (stereo not drawn)	-14.5
CCS(=O)(=O)N1C[C@H]2CN(CC3CC3)C(=O)[C@H]2C1	0.797
O=C(CCc1nc(-c2ccccc2)no1)N[C@H]1COC[C@@H]1N1CCCC1	-1.83
COCc1cc(N2CCOCC2)n2nccc2n1	-1.98
CN1CCN2CCN(Cc3cnc(NCc4ccccc4)nc3)CC2C1 (stereo not drawn)	-16.8
Cc1c(C(C)N)cnn1-c1ccccn1 (stereo not drawn)	-3.86
c1csc(CN(Cc2ccsc2)CC2CCCO2)n1 (stereo not drawn)	-1.32
Cc1cc(C(=O)NC(C)c2nnn[nH]2)c2ccc(C)c(C)c2n1 (stereo not drawn)	-10.7
OCCNc1cc(N2CCN(Cc3ccccc3)C(CCO)C2)ncn1 (stereo not drawn)	6.45
CCn1c(C)nnc1SCCNC(=O)c1sc(C(C)C)nc1C	-1.27
O=C(NCc1cccnc1N1CCc2ccccc2C1)c1cnc[nH]1	5.97

SMILES	cytotoxicity at 10 µM [%]
CCc1ncc(CNC2CC(=O)N(CCc3cccc(Cl)c3)C2)cn1 (stereo not drawn)	-3.62
O=C(CCn1cnnc1)N1CCCC(c2ncc[nH]2)C1 (stereo not drawn)	-9.01
O=S(=O)(Cc1ccccc1F)NCCN1CCOCC1	24.8
COC(=O)C1CCN(C(=O)c2ccc(C)c(NS(C)(=O)=O)c2)CC1	3.98
Cc1nc(C)n(C2CCCN(C(=O)CCCc3ccccn3)C2)n1 (stereo not drawn)	-0.586
CN(Cc1ccncc1)C(=O)[C@H]1CSCN1C(=O)OC(C)(C)C	-9.65
CC(=O)N1CCC(C(=O)NCc2cc[nH]n2)(c2ccccc2)CC1	-0.037
CC(=O)N(Cc1noc(C2CC2)n1)C1CCN(CC(=O)NC2CC2)C1 (stereo not drawn)	-3.67
COc1ccc(Cl)cc1NCC(=O)NCc1cccnc1OC	-10.3
CCNC(=O)NC(=O)CNC(C)(C)c1ccc2c(c1)OCO2	-8.58
CC(C)CCN(CCC(C)C)Cc1nc2c(cnn2C)c(=O)[nH]1	-5.57
CCN(CC1CCCO1)C(=O)Nc1cc(C)ccc1S(C)(=O)=O (stereo not drawn)	-12.5
CCC(O)CN1CCN(C(=O)c2cccc(CC#N)c2)CC1 (stereo not drawn)	-11.6
CCc1nnc(CN2CCN(CC(O)c3ccccc3)CC2)o1 (stereo not drawn)	-12.3
CC(C)c1noc(CCC(=O)NC2CCS(=O)(=O)C2)n1 (stereo not drawn)	-15.6
Cc1cnn(CC2CN(Cc3noc(C4CC4)n3)CCO2)c1 (stereo not drawn)	-11.4
c1cnn(CC2CN(Cc3nc(C4CC4)no3)CCO2)c1 (stereo not drawn)	-27.6
c1ccc(OCCN2CCc3c(ncn3C3CC3)C2)cc1	-10.3
O=S(=O)(CCN1CCc2c(ncn2C2CC2)C1)c1ccccc1	-14.5
COc1ncccc1CNC(=O)NC(C)Cn1cccn1 (stereo not drawn)	-12.5
COc1ccc(C(=O)N2CCCS2(=O)=O)cc1	-1.88
CCc1nccn1C1CCCN(C(=O)c2c(C)nsc2NC)C1 (stereo not drawn)	-5.86
Cn1ccnc1CN1CCCN(C(=O)COC2CCCC2)CC1	-18.1

SMILES	cytotoxicity at 10 µM [%]
CC(C(=O)NCc1ccc(N2CCCCCC2)nc1)S(C)(=O)=O (stereo not drawn)	-11.9
CSCc1ccc(CNC2CCCN(c3ccc(C)nn3)C2)o1 (stereo not drawn)	-13.2
COc1ccc(C(=O)N2CCC(Nc3cccnn3)CC2)cn1	4.07
Cc1cc(CN(C)C(=O)NC2CCN(S(C)(=O)=O)CC2)no1	3.25
CC(O)CN1CCN(C(=O)c2ccn(-c3cccc(Cl)c3)n2)CC1 (stereo not drawn)	-6.8
CC(NC(=O)N1CCN(CCc2ccccc2)CC1)c1nncn1C (stereo not drawn)	0.0722
COc1ccccc1C(=O)N(C)Cc1ncc(C)c(OC)c1C	5.37
Nc1cccnc1N1CCCCCC1	4.45
COc1ccc(CN2CCC(c3cc(O)nc(C)n3)C2)c(OC)c1 (stereo not drawn)	-5.77
Cn1cc(C(=O)NCc2cn3c(n2)CN(CC2CCOC2)CC3)cn1 (stereo not drawn)	5.22
CN(C)C(=O)[C@@H]1CCO[C@@H]2CCN(Cc3ccccc3)C[C@@H]21	-12.1
O=C1CC2(CCN(Cc3ccncc3)C2)CN1c1cccc(F)c1 (stereo not drawn)	-152
O=C1N(c2cncnc2)CCC12CCCN(Cc1ccccn1)C2 (stereo not drawn)	-9.35
Cc1ccc(-c2cnc3n2CCN(C)C32CCN(CC3CC3)CC2)cc1	11
COCCn1cc2c(n1)C(CNCc1ccco1)OCC2 (stereo not drawn)	-11.9
CC(C)N1CCC2(CCCN(c3nccc(C(F)(F)F)n3)C2)CC1	10.9
CC(C)n1nc(Cn2cccn2)c2c1CN(C1CCOC1)C2 (stereo not drawn)	6.95
O=S(=O)(c1cccs1)N1CCCn2cnc(CN3CCCC3)c2C1	1.14
O=C(NCCn1nc(C2CCNC2)c2cccnc21)c1ccccc1 (stereo not drawn)	-23.9
O=C1NC2(CCN(Cc3cccnc3)CC2)CC1c1cccnc1 (stereo not drawn)	3.14
CCCN1C[C@@H]2CC[C@H]1CN(c1nnc(C(C)C)s1)C2	-11.4
